Calls of active or inactive are those of the source. The calls are words filed in the database; no cut-off is given here.
Assays:
Huh-7 [1] = assay: Cytotoxicity against human HuH7 cells at 2.5 to 40 uM after 72 hrs by SRB assay; type: functional, cell-based
Procedure, shortened: (§1)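 SRB screen. Cells seeded at 2000–10,000/well and treated next day for 72 h with 40, 20, 10, 5 and 2.5 µM (DMSO under 1%). TCA fixation, 0.4% SRB staining, Tris solubilization, absorbance at 515 nm. Growth inhibition calculated relative to DMSO-only wells. IC50 derived from the five-concentration inhibition percentages.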

HCT-116 = assay: Cytotoxicity against human HCT116 cells at 2.5 to 40 uM after 72 hrs by SRB assay; type: functional, cell-based; procedure, shortened: as §1
T47D [2] = assay: Cytotoxicity against human T47D cells at 2.5 to 40 uM after 72 hrs by SRB assay; type: functional, cell-based; procedure, shortened: as §1
T47D [3] = assay: Cytotoxicity against human T47D cells after 72 hrs by SRB assay; type: functional, cell-based
[4] = Cytotoxicity against human HuH7 cells after 72 hrs by SRB assay; type: functional, cell-based; conditions: Huh-7, 72 h
Procedure, shortened: (§2)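 Sulforhodamine B assay. Cells seeded at 2000–10,000/well and treated the next day in triplicate with ten concentrations (DMSO vehicle, under 1% final) for 24, 48 or 72 h at 37 °C, 5% CO2. Fixed with ice-cold TCA for 1 h at 4 °C, stained with 0.4% SRB in 1% acetic acid, dye solubilized in 10 mM Tris base, A515 read. % inhibition = 100 × (1 − OD drug/OD DMSO). IC50 taken from dose–response curves.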

[5] = Cytotoxicity against human HCT116 cells after 72 hrs by SRB assay; type: functional, cell-based; conditions: HCT-116, 72 h; procedure, shortened: as §1
HepG2 = assay: Cytotoxicity against human HepG2 cells after 72 hrs by SRB assay; type: functional, cell-based; conditions: HepG2, 72 h; procedure, shortened: as §2
[6] = Cytotoxicity against human Hep3B cells after 72 hrs by SRB assay; type: functional, cell-based, Hep 3B2
Procedure, shortened: (§3)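 Liver cancer cell panel, SRB assay after 72 h exposure to ten concentrations (DMSO vehicle under 1%). TCA-fixed, SRB-stained, absorbance at 515 nm. Percent cell death calculated against DMSO-only wells, and IC50 read from dose–response curves.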

PLC = assay: Cytotoxicity against human PLC cells after 72 hrs by SRB assay; type: functional, cell-based; procedure, shortened: as §3
[7] = Cytotoxicity against human SKHEP1 cells after 72 hrs by SRB assay; type: functional, cell-based; conditions: SK-HEP1, 72 h; procedure, shortened: as §3
[8] = Cytotoxicity against human Mahlavu cells after 72 hrs by SRB assay; type: functional, cell-based; procedure, shortened: as §2
[9] = Cytotoxicity against human FOCUS cells after 72 hrs by SRB assay; type: functional, cell-based; procedure, shortened: as §2
[10] = Cytotoxicity against human SNU182 cells after 72 hrs by SRB assay; type: functional, cell-based; conditions: SNU-182, 72 h; procedure, shortened: as §3
[11] = Cytotoxicity against human SNU475 cells after 72 hrs by SRB assay; type: functional, cell-based, SNU-475; conditions: Homo sapiens, SNU-475, 72 h; read-out: IC50; procedure, shortened: as §3
Huh-7 [12] = assay: Cytotoxicity against human HuH7 cells assessed as condensed apoptotic nuclei after 72 hrs by Hoechst […] staining-based fluorescence microscopy; type: functional, cell-based
FOCUS = assay: Cytotoxicity against human FOCUS cells assessed as condensed apoptotic nuclei after 72 hrs by Hoechst […] staining-based fluorescence microscopy; type: functional, cell-based
Mahlavu [13] = assay: Induction of apoptosis in human Mahlavu cells assessed as PARP cleavage at IC50 after 72 hrs by Western blotting analysis; type: functional, cell-based
Mahlavu [14] = assay: Induction of […] in human Mahlavu cells assessed as PARP cleavage at IC50 after 72 hrs by Western blotting analysis; type: functional, cell-based
Mahlavu [15] = assay: Induction of apoptosis in human Mahlavu cells assessed as Bcl2 expression at IC50 after 72 hrs by Western blotting analysis; type: functional, cell-based
Mahlavu [16] = assay: Induction of apoptosis in human Mahlavu cells assessed as total cytochrome c level at IC50 after 72 hrs by Western blotting analysis; type: functional, cell-based
Huh-7 [17] = assay: Reduction in intrinsic cellular ATP consumption in human HuH7 cells at IC50 after 24 hrs by bioluminescence assay; type: functional, cell-based
Procedure, shortened: (§4)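 Cells treated for 24 h, with staurosporine as positive control and DMSO-only controls. 20 µg lysate protein in kinase buffer (40 mM Tris-HCl pH 7.6, 20 mM MgCl2, 0.1 mg/ml BSA), no exogenous ATP added. Luciferase ATP-detection reagent added, 10 min in the dark at room temperature, then luminescence read. Higher signal taken as reduced ATP consumption.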

Mahlavu [18] = assay: Reduction in intrinsic cellular ATP consumption in human Mahlavu cells at IC50 after 24 hrs by bioluminescence assay; type: functional, cell-based; procedure, shortened: as §4

Row | Compound | inhibition (Huh-7 [1]) | inhibition (HCT-116) | inhibition (T47D [2]) | IC50 (T47D [3]) [µM] | IC50 [5] [µM] | further results
1 | Nc1ncnc2c1ncn2CCN1CCN(CCN2CCOCC2)CC1 | inactive | inactive | inactive |  |  | 
2 | COc1ccc(CNc2ncnc3c2ncn3S(=O)(=O)c2ccc(C)cc2)cc1 | inactive | inactive | inactive |  |  | 
3 | Cc1ccc(S(=O)(=O)n2cnc3c(NCc4ccc(F)cc4F)ncnc32)cc1 | inactive | inactive |  | 116 |  | 
4 | O=CN1CCN(c2ncnc3[nH]cnc23)CC1 | inactive | inactive | inactive |  |  | 
5 | Cc1ccc(S(=O)(=O)n2cnc3c(Cl)ncnc32)cc1 |  |  |  | 13.9 | 22.8 | IC50 [4]: 20.8 µM
6 | CCOC(=O)Cn1cnc2c(N3CCN(CCO)CC3)ncnc21 | inactive | inactive | inactive |  |  | 
7 | CC1CCN(c2ncnc3c2ncn3C2CCCC2)CC1 |  |  |  | 21 | 16.6 | IC50 [4]: 17.4 µM
8 | Nc1nc(F)nc2c1ncn2[C@@H]1O[C@H](CO)[C@@H](O)[C@@H]1O [FLUDARABINE] |  |  |  | 46.2 | 6.6 | IC50 [4]: 60.1 µM
9 | CCOC(=O)Cn1cnc2c(NCc3cccc(C(F)(F)F)c3)ncnc21 | inactive |  | inactive |  | > 200 | 
10 | Nc1ncnc2c1ncn2CCNCCNc1ccccc1 | inactive | inactive | inactive |  |  | 
11 | OCCNc1ncnc2[nH]cnc12 | inactive | inactive | inactive |  |  | 
12 | OC[C@H]1O[C@@H](n2cnc3c2N=CNC[C@H]3O)C[C@@H]1O | inactive | inactive | inactive |  |  | 
13 | CCNCCNCCn1cnc2c(N)ncnc21 | inactive | inactive | inactive |  |  | 
14 | C1=CC(CCNc2ncnc3[nH]cnc23)CCC1 (centres undefined) |  |  |  | 40.3 | 12.9 | IC50 [4]: 14.2 µM
15 | Nc1nc(Cl)nc2c1ncn2[C@H]1C[C@H](O)[C@@H](CO)O1 [CLADRIBINE] |  |  |  | 0.7 | 0.3 | IC50 [4]: 1.8 µM
16 | OCCN1CCN(c2[nH]cnc3ncnc2-3)CC1 | inactive | inactive | inactive |  |  | 
17 | Cc1ccc(S(=O)(=O)n2cnc3c(N4CCC(C)CC4)ncnc32)cc1 |  |  |  | 22.5 | 14.6 | IC50 [4]: 17.8 µM
18 | Nc1ncnc2c1ncn2CCNCCN1CCCC1 | inactive | inactive | inactive |  |  | 
19 | CC(C)NCCNCCn1cnc2c(N)ncnc21 | inactive | inactive | inactive |  |  | 

Row | Compound | inhibition (Huh-7 [1]) | inhibition (HCT-116) | inhibition (T47D [2]) | IC50 (T47D [3]) [µM] | IC50 [5] [µM] | further results
20 | CN1CCN(NCCn2cnc3c(N)ncnc32)CC1 | inactive | inactive | inactive |  |  | 
21 | c1nc(NC2CC2)c2nc[nH]c2n1 | inactive | inactive | inactive |  |  | 
22 | Cc1ccc(S(=O)(=O)n2cnc3c(NCc4ccc(Cl)cc4Cl)ncnc32)cc1 |  |  |  | 47.6 | 28.1 | IC50 [4]: 26.9 µM
23 | CC1CCN(c2ncnc3[nH]cnc23)CC1 | inactive | inactive | inactive |  |  | 
24 | Cc1ccc(S(=O)(=O)n2cnc3c(NCCC4C=CCCC4)ncnc32)cc1 (centres undefined) |  |  |  | 34.5 | 8.7 | IC50 [4]: 9.4 µM
25 | c1ccc(CN2CCC(Nc3ncnc4[nH]cnc34)CC2)cc1 | inactive | inactive | inactive |  |  | 
26 | c1ccc(NCCNc2ncnc3[nH]cnc23)cc1 | inactive |  | inactive |  | 132 | 
27 | Fc1ccc(CNc2ncnc3[nH]cnc23)c(F)c1 | inactive | inactive | inactive |  |  | 
28 | O=c1[nH]cc(F)c(=O)[nH]1 [FLUOROURACIL] |  |  |  | 7.9 | 6 | 
29 | Nc1ncnc2c1ncn2CCN1CCN(CCO)CC1 | inactive | inactive | inactive |  |  | 
30 | Clc1ccc(CNc2ncnc3[nH]cnc23)c(Cl)c1 | inactive | inactive |  | 147 |  | 
31 | CN(C)CCNCCn1cnc2c(N)ncnc21 | inactive | inactive | inactive |  |  | 
32 | FC(F)(F)c1cccc(CNc2ncnc3[nH]cnc23)c1 |  |  | inactive |  | 102 | IC50 [4]: 68.3 µM
33 | CCOC(=O)Cn1cnc2c(N3CCN(c4ccc(C(F)(F)F)cc4)CC3)ncnc21 |  |  | inactive |  | 72.4 | IC50 [4]: 53.3 µM
34 | Cc1ccc(S(=O)(=O)n2cnc3c(NC4CC4)ncnc32)cc1 | inactive | inactive | inactive |  |  | 
35 | CCOC(=O)Cn1cnc2c(NCc3ccc(Cl)cc3Cl)ncnc21 | inactive | inactive |  | 99.9 |  | 
36 | Nc1ncnc2c1ncn2CCNCCN1CCOCC1 | inactive | inactive | inactive |  |  | 
37 | COc1ccc(CNc2ncnc3[nH]cnc23)cc1 | inactive |  | inactive |  | 86.6 | 
38 | Cc1ccc(S(=O)(=O)n2cnc3c(N4CCN(c5ccc(C(F)(F)F)cc5)CC4)ncnc32)cc1 |  |  |  | 42.7 | 4.5 | IC50 [4]: 1.4 µM; IC50 (HepG2): 1.2 µM; IC50 [6]: 2.9 µM; IC50 (PLC): 3.7 µM; IC50 [7]: 1.7 µM; IC50 [8]: 1 µM; IC50 [9]: 1 µM; IC50 [10]: 8.4 µM; IC50 [11]: 5.4 µM; Activity (Huh-7 [12]): Active; Activity (FOCUS): Active; Activity (Mahlavu [13]): inactive; Activity (Mahlavu [14]): inactive; Activity (Mahlavu [15]): inactive; Activity (Mahlavu [16]): inactive; Activity (Huh-7 [17]): Active; Activity (Mahlavu [18]): Active

From ChEMBL document CHEMBL3352193, “Synthesis of novel substituted purine derivatives and identification of the cell death mechanism” (Eur J Med Chem, 2015)
